Data as given in ChEMBL document CHEMBL4190234, “Design, synthesis and anticancer activity of new monastrol analogues bearing 1,3,4-oxadiazole moiety” (Eur J Med Chem, 2017).

Tests used:
Assay type in all cases: functional
[1] = system: SNB-75; assay: Growth inhibition of human SNB75 cells at 10 uM incubated for 48 hrs by sulforhodamine B assay relative to control; details: SNB-75, 48 h, read-out: GI
Method in brief: (§1)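 NCI single-dose screen: cells grown in RPMI 1640 with 5% FBS and 2 mM L-glutamine, plated at 5,000–40,000 cells/well and preincubated 24 h at 37 °C, 5% CO2. Compounds taken from DMSO stock and tested at final 10 µM for 48 h. Cells fixed with TCA, stained with 0.4% SRB, absorbance read at 515 nm. Percentage growth calculated against untreated controls; controls held DMSO at the same dilution.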

[2] = system: HL-60(TB); assay: Growth inhibition of human HL-60(TB) cells at 10 uM incubated for 48 hrs by sulforhodamine B assay relative to control; details: HL-60, 48 h, read-out: GI
Method in brief: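 Single dose of 10 µM in the NCI ~60-line panel. Cells grown in RPMI 1640 with 5% FBS and 2 mM L-glutamine, plated and pre-incubated 24 h, then exposed 48 h at 37°C under 5% CO2. Suspension cells fixed with TCA (16% final) and stained with sulforhodamine B, A515 read. Reported as percent growth versus untreated control and as GI%.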

[3] = system: HOP-92; assay: Growth inhibition of human HOP92 cells at 10 uM incubated for 48 hrs by sulforhodamine B assay relative to control; details: HOP-92, 48 h, read-out: GI
Method in brief: (§2)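 Single-dose screen at 10 μM final: cells in RPMI 1640, 5% FBS, 2 mM L-glutamine, plated 5,000–40,000/well, preincubated 24 h at 37°C, 5% CO2; drug 48 h; adherent cells fixed with 10% TCA, suspension cells with 16% TCA; SRB stain, absorbance 515 nm; percentage growth versus untreated control, with time-zero plates.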

[4] = system: M14; assay: Growth inhibition of human M14 cells at 10 uM incubated for 48 hrs by sulforhodamine B assay relative to control; details: M14, 48 h, read-out: GI; method in brief: as §2
[5] = system: OVCAR-4; assay: Growth inhibition of human OVCAR4 cells at 10 uM incubated for 48 hrs by sulforhodamine B assay relative to control; details: OVCAR-4, 48 h, read-out: GI; method in brief: as §2
[6] = system: MOLT-4; assay: Growth inhibition of human MOLT4 cells at 10 uM incubated for 48 hrs by sulforhodamine B assay relative to control; details: MOLT-4, 48 h, read-out: GI; method in brief: as §2
[7] = system: SK-OV-3; assay: Growth inhibition of human SKOV3 cells at 10 uM incubated for 48 hrs by sulforhodamine B assay relative to control; details: SK-OV-3, 48 h, read-out: GI; method in brief: as §1
[8] = system: UO-31; assay: Growth inhibition of human UO31 cells at 10 uM incubated for 48 hrs by sulforhodamine B assay relative to control; details: UO-31, 48 h, read-out: GI; method in brief: as §1
[9] = system: EKVX; assay: Growth inhibition of human EKVX cells at 10 uM incubated for 48 hrs by sulforhodamine B assay relative to control; details: read-out: GI; method in brief: as §2
[10] = system: OVCAR-3; assay: Growth inhibition of human OVCAR3 cells at 10 uM incubated for 48 hrs by sulforhodamine B assay relative to control; details: OVCAR-3, 48 h, read-out: GI; method in brief: as §2
[11] = system: HCC 2998; assay: Growth inhibition of human HCC2998 cells at 10 uM incubated for 48 hrs by sulforhodamine B assay relative to control; details: HCC 2998, 48 h, read-out: GI; method in brief: as §2
[12] = system: OVCAR-5; assay: Growth inhibition of human OVCAR5 cells at 10 uM incubated for 48 hrs by sulforhodamine B assay relative to control; details: OVCAR-5, 48 h, read-out: GI; method in brief: as §2
[13] = system: SK-MEL-5; assay: Growth inhibition of human SK-MEL-5 cells at 10 uM incubated for 48 hrs by sulforhodamine B assay relative to control; details: SK-MEL-5, 48 h, read-out: GI; method in brief: as §1
[14] = system: TK-10; assay: Growth inhibition of human TK10 cells at 10 uM incubated for 48 hrs by sulforhodamine B assay relative to control; details: TK-10, 48 h, read-out: GI; method in brief: as §1
[15] = system: HCT-15; assay: Growth inhibition of human HCT15 cells at 10 uM incubated for 48 hrs by sulforhodamine B assay relative to control; details: HCT-15, 48 h, read-out: GI; method in brief: as §2
[16] = system: ACHN; assay: Growth inhibition of human ACHN cells at 10 uM incubated for 48 hrs by sulforhodamine B assay relative to control; details: read-out: GI; method in brief: as §2
[17] = system: LOX IMVI; assay: Growth inhibition of human LOXIMVI cells at 10 uM incubated for 48 hrs by sulforhodamine B assay relative to control; details: read-out: GI; method in brief: as §2
[18] = system: NCI-H522; assay: Growth inhibition of human NCI-H522 cells at 10 uM incubated for 48 hrs by sulforhodamine B assay relative to control; details: NCI-H522, 48 h, read-out: GI; method in brief: as §2
[19] = system: SF-539; assay: Growth inhibition of human SF539 cells at 10 uM incubated for 48 hrs by sulforhodamine B assay relative to control; details: SF-539, 48 h, read-out: GI; method in brief: as §1
[20] = system: RXF 393; assay: Growth inhibition of human RXF393 cells at 10 uM incubated for 48 hrs by sulforhodamine B assay relative to control; details: RXF 393, 48 h, read-out: GI; method in brief: as §2
[21] = system: SF-268; assay: Growth inhibition of human SF268 cells at 10 uM incubated for 48 hrs by sulforhodamine B assay relative to control; details: SF-268, 48 h, read-out: GI; method in brief: as §1
[22] = system: NCI-H23; assay: Growth inhibition of human NCI-H23 cells at 10 uM incubated for 48 hrs by sulforhodamine B assay relative to control; details: NCI-H23, 48 h, read-out: GI; method in brief: as §2
[23] = system: DU-145; assay: Growth inhibition of human DU145 cells at 10 uM incubated for 48 hrs by sulforhodamine B assay relative to control; details: DU-145, 48 h, read-out: GI; method in brief: as §2
[24] = system: NCI-H322M; assay: Growth inhibition of human NCI-H322M cells at 10 uM incubated for 48 hrs by sulforhodamine B assay relative to control; details: read-out: GI; method in brief: as §2
[25] = system: NCI/ADR-RES; assay: Growth inhibition of human NCI/ADR-RES cells at 10 uM incubated for 48 hrs by sulforhodamine B assay relative to control; details: read-out: GI; method in brief: as §2
[26] = system: KM12; assay: Growth inhibition of human KM12 cells at 10 uM incubated for 48 hrs by sulforhodamine B assay relative to control; details: KM12, 48 h, read-out: GI; method in brief: as §2
[27] = system: NCI-H460; assay: Growth inhibition of human NCI-H460 cells at 10 uM incubated for 48 hrs by sulforhodamine B assay relative to control; details: NCI-H460, 48 h, read-out: GI; method in brief: as §2
[28] = system: CAKI-1; assay: Growth inhibition of human Caki1 cells at 10 uM incubated for 48 hrs by sulforhodamine B assay relative to control; details: CAKI-1, 48 h, read-out: GI; method in brief: as §2
[29] = system: RPMI-8226; assay: Growth inhibition of human RPMI8226 cells at 10 uM incubated for 48 hrs by sulforhodamine B assay relative to control; details: RPMI-8226, 48 h, read-out: GI; method in brief: as §2
[30] = system: K562; assay: Growth inhibition of human K562 cells at 10 uM incubated for 48 hrs by sulforhodamine B assay relative to control; details: K562, 48 h, read-out: GI; method in brief: as §2

Structure (SMILES)	inhibition of growth at 10 µM [1]	inhibition of growth at 10 µM [2]	inhibition of growth at 10 µM [3]	inhibition of growth at 10 µM [4]	inhibition of growth at 10 µM [5]	inhibition of growth at 10 µM [6]	inhibition of growth at 10 µM [7]	inhibition of growth at 10 µM [8]	inhibition of growth at 10 µM [9]	inhibition of growth at 10 µM [10]	inhibition of growth at 10 µM [11]	inhibition of growth at 10 µM [12]	inhibition of growth at 10 µM [13]	inhibition of growth at 10 µM [14]	inhibition of growth at 10 µM [15]	inhibition of growth at 10 µM [16]	inhibition of growth at 10 µM [17]	inhibition of growth at 10 µM [18]	inhibition of growth at 10 µM [19]	inhibition of growth at 10 µM [20]	further results
CCOC(=O)C1=C(C)NC(SCc2nnc(-c3ccc(Cl)cc3)o2)=NC1c1ccc(Cl)cc1Cl (configuration not stated)	15.9%	106%	73.6%	34.8%	47.3%	88.8%	< 10%	62.8%	22.8%	37.2%	15.5%	11%	19.7%	20.6%	44.7%	42.3%	41.7%	49.8%	13.6%	56.6%	inhibition of growth at 10 µM [21]: 26.7%; inhibition of growth at 10 µM [22]: 34%; inhibition of growth at 10 µM [23]: 26.9%; inhibition of growth at 10 µM [24]: 21.1%; inhibition of growth at 10 µM [25]: 45.4%; inhibition of growth at 10 µM [26]: 36.6%; inhibition of growth at 10 µM [27]: 40.8%
CC(=O)C1=C(C)NC(SCc2nnc(-c3ccc(Cl)cc3)o2)=NC1c1ccc(F)cc1 (configuration not stated)	16.8%	11.5%	< 10%	< 10%	< 10%	< 10%	< 10%	26.1%	< 10%	< 10%	< 10%	< 10%	< 10%	14.6%	< 10%	< 10%	< 10%	15.6%	< 10%	< 10%	inhibition of growth at 10 µM [28]: 16.9%; inhibition of growth at 10 µM [29]: 13.8%; inhibition of growth at 10 µM [30]: < 10%; inhibition of growth at 10 µM [21]: < 10%; inhibition of growth at 10 µM [22]: < 10%; inhibition of growth at 10 µM [23]: < 10%; inhibition of growth at 10 µM [24]: < 10%; inhibition of growth at 10 µM [25]: < 10%; inhibition of growth at 10 µM [26]: < 10%; inhibition of growth at 10 µM [27]: < 10%
